Source: ChEMBL document CHEMBL1649560, “Beta-lactamase-mediated beta-lactam resistance in Campylobacter species: prevalence of Cj0299 (bla OXA-61) and evidence for a novel beta-Lactamase in C. jejuni” (2009)
In brackets after ≈: the same amount, converted by molar mass.

Assays:
Type in all cases: functional
[1] = system: Campylobacter jejuni; test: Antibacterial activity against bla gene-positive and nitrocefin reaction-positive beta-lactamase harboring Campylobacter jejuni isolate P790 by NCCLS agar doubling dilution method
Method in brief: (§1)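 MICs by agar doubling dilution per the NCCLS (now CLSI) Campylobacter Working Group method. Isolates came from UK chicken flocks (feces, ceca or farm environment), 2000–2006. C. jejuni NCTC 11168 and C. coli NCTC 11366 served as control strains. The ampicillin resistance cutoff was 8 μg/ml; BSAC/CLSI Enterobacteriaceae guidelines were used for other agents.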

[2] = system: Campylobacter jejuni; test: Antibacterial activity against bla gene-positive and nitrocefin reaction-positive beta-lactamase harboring Campylobacter jejuni isolate P1618 by NCCLS agar doubling dilution method
Method in brief: (§2)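 MICs of β-lactams by agar doubling dilution following the NCCLS (CLSI) Campylobacter Working Group procedure, with C. jejuni NCTC 11168 and C. coli NCTC 11366 as controls. Isolates were from UK poultry flocks. β-Lactamase status was set by Cj0299 PCR (281-bp amplimer) and by a nitrocefin colour change of sonicated lysate within 5 min, or within 30 min on repeat.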

[3] = system: Campylobacter jejuni; test: Antibacterial activity against bla gene-positive and nitrocefin reaction-negative beta-lactamase harboring Campylobacter jejuni isolate P1698 by NCCLS agar doubling dilution method; method in brief: as §2
[4] = system: Campylobacter jejuni; test: Antibacterial activity against bla gene-positive and nitrocefin reaction-positive beta-lactamase harboring Campylobacter jejuni isolate P338 by NCCLS agar doubling dilution method; method in brief: as §1
[5] = system: Campylobacter jejuni; test: Antibacterial activity against bla gene-positive and nitrocefin reaction-positive beta-lactamase harboring Campylobacter jejuni isolate P1650 by NCCLS agar doubling dilution method; method in brief: as §2
[6] = system: Campylobacter jejuni; test: Antibacterial activity against bla gene-negative and nitrocefin reaction-negative beta-lactamase harboring Campylobacter jejuni isolate P850 by NCCLS agar doubling dilution method; method in brief: as §2
[7] = system: Campylobacter jejuni; test: Antibacterial activity against bla gene-positive and nitrocefin reaction-negative beta-lactamase harboring Campylobacter jejuni isolate P1699 by NCCLS agar doubling dilution method; method in brief: as §2
[8] = system: Campylobacter jejuni; test: Antibacterial activity against bla gene-negative and nitrocefin reaction-negative beta-lactamase harboring Campylobacter jejuni isolate P1962 by NCCLS agar doubling dilution method; method in brief: as §2
[9] = system: Campylobacter coli; test: Antibacterial activity against bla gene-positive and nitrocefin reaction-positive beta-lactamase harboring Campylobacter coli isolate P1826 by NCCLS agar doubling dilution method; method in brief: as §2
[10] = system: Campylobacter jejuni; test: Antibacterial activity against bla gene-positive and nitrocefin reaction-positive beta-lactamase harboring Campylobacter jejuni isolate P316 by NCCLS agar doubling dilution method; method in brief: as §1
[11] = system: Campylobacter jejuni; test: Antibacterial activity against Campylobacter jejuni by NCCLS agar doubling dilution method
Method in brief: (§3)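 MICs by agar doubling dilution following the NCCLS (CLSI) Campylobacter Working Group procedure, applied to ampicillin- and amoxicillin-resistant isolates from UK chicken flocks (2000–2006). C. jejuni NCTC 11168 and C. coli NCTC 11366 served as control strains. Resistance was called at an ampicillin cutoff of 8 μg/ml. Other agents were judged against Enterobacteriaceae guidelines (BSAC, CLSI).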

[12] = system: Campylobacter jejuni; test: Antibacterial activity against bla gene-positive and nitrocefin reaction-positive beta-lactamase harboring Campylobacter jejuni isolate P1730 by NCCLS agar doubling dilution method; method in brief: as §1
[13] = system: Campylobacter jejuni; test: Antibacterial activity against bla gene-negative and nitrocefin reaction-negative beta-lactamase harboring Campylobacter jejuni isolate P835 by NCCLS agar doubling dilution method; method in brief: as §2
[14] = system: Campylobacter jejuni; test: Antibacterial activity against Campylobacter jejuni isolate P270 harboring blaOXA-61::cat gene by NCCLS agar doubling dilution method
[15] = system: Campylobacter jejuni; test: Antibacterial activity against bla gene-negative and nitrocefin reaction-positive beta-lactamase harboring Campylobacter jejuni isolate P854 by NCCLS agar doubling dilution method; method in brief: as §2
[16] = system: Campylobacter jejuni; test: Antibacterial activity against bla gene-positive and nitrocefin reaction-positive beta-lactamase harboring Campylobacter jejuni isolate P305 by NCCLS agar doubling dilution method; method in brief: as §1
[17] = system: Campylobacter jejuni; test: Antibacterial activity against bla gene-positive and nitrocefin reaction-positive beta-lactamase harboring Campylobacter jejuni isolate P1093 by NCCLS agar doubling dilution method; method in brief: as §2
[18] = system: Campylobacter jejuni; test: Antibacterial activity against Campylobacter jejuni isolate P1093 harboring blaOXA-61::cat gene by NCCLS agar doubling dilution method
Method in brief: (§4)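 Agar doubling dilution MICs (NCCLS/CLSI Campylobacter Working Group method) against Cj0299-inactivated mutants. Mutants were made by transforming the C. jejuni isolate with pCI and selecting on Mueller-Hinton agar with 10 μg/ml chloramphenicol for 3–5 days. Chromosomal insertion was confirmed by PCR with Cj0299 and cat primers.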

[19] = system: Campylobacter coli; test: Antibacterial activity against bla-positive and beta-lactamase-weakly positive Campylobacter coli isolate P1627 by NCCLS agar doubling dilution method; method in brief: as §1
[20] = system: Campylobacter coli; test: Antibacterial activity against bla gene-positive and nitrocefin reaction-positive beta-lactamase harboring Campylobacter coli isolate P321 by NCCLS agar doubling dilution method; method in brief: as §2
[21] = system: Campylobacter jejuni; test: Antibacterial activity against bla gene-negative and nitrocefin reaction-positive beta-lactamase harboring Campylobacter jejuni isolate P843 by NCCLS agar doubling dilution method; method in brief: as §2
[22] = system: Campylobacter coli; test: Antibacterial activity against Campylobacter coli by NCCLS agar doubling dilution method; method in brief: as §3
[23] = system: Campylobacter jejuni; test: Antibacterial activity against Campylobacter jejuni isolate P338 harboring blaOXA-61::cat gene by NCCLS agar doubling dilution method; method in brief: as §4
[24] = system: Campylobacter jejuni; test: Antibacterial activity against bla gene-positive and nitrocefin reaction-positive beta-lactamase harboring Campylobacter jejuni isolate P286 by NCCLS agar doubling dilution method; method in brief: as §1
[25] = system: Campylobacter jejuni; test: Antibacterial activity against bla gene-positive and nitrocefin reaction-positive beta-lactamase harboring Campylobacter jejuni isolate P285 by NCCLS agar doubling dilution method; method in brief: as §1
[26] = system: Campylobacter jejuni; test: Antibacterial activity against bla gene-positive and nitrocefin reaction-negative beta-lactamase harboring Campylobacter jejuni NCTC 11168 by NCCLS agar doubling dilution method; method in brief: as §2

SMILES	MIC [1] [µg/mL]	MIC [2] [µg/mL]	MIC [3] [µg/mL]	MIC [4] [µg/mL]	MIC [5] [µg/mL]	MIC [6] [µg/mL]	MIC [7] [µg/mL]	MIC [8] [µg/mL]	MIC [9] [µg/mL]	MIC [10] [µg/mL]	MIC50 [11] [µg/mL]	MIC90 [11] [µg/mL]	MIC [12] [µg/mL]	MIC [13] [µg/mL]	MIC [14] [µg/mL]	MIC [15] [µg/mL]	MIC [16] [µg/mL]	MIC [17] [µg/mL]	MIC [18] [µg/mL]	MIC [19] [µg/mL]	further results
C[C@@H](O)[C@H]1C(=O)N2C(C(=O)O)=C(S[C@@H]3CN[C@H](C(=O)N(C)C)C3)[C@H](C)[C@H]12 [MEROPENEM]	0.12 (≈ 0.313 µM)	0.008 (≈ 0.0209 µM)	0.015 (≈ 0.0391 µM)	0.12 (≈ 0.313 µM)	0.008 (≈ 0.0209 µM)	0.03 (≈ 0.0782 µM)	0.015 (≈ 0.0391 µM)	0.015 (≈ 0.0391 µM)	0.06 (≈ 0.156 µM)	0.12 (≈ 0.313 µM)	0.015 (≈ 0.0391 µM)	0.12 (≈ 0.313 µM)	0.015 (≈ 0.0391 µM)	< 0.015	0.008 (≈ 0.0209 µM)	0.03 (≈ 0.0782 µM)	0.06 (≈ 0.156 µM)	0.5 (≈ 1.3 µM)	0.03 (≈ 0.0782 µM)	0.03 (≈ 0.0782 µM)	MIC [20]: 0.12 µg/mL (≈ 0.313 µM); MIC [21]: 0.03 µg/mL (≈ 0.0782 µM); MIC50 [22]: 0.12 µg/mL (≈ 0.313 µM); MIC90 [22]: 0.12 µg/mL (≈ 0.313 µM); MIC [23]: 0.015 µg/mL (≈ 0.0391 µM); MIC [24]: 0.25 µg/mL (≈ 0.652 µM); MIC [25]: 0.015 µg/mL (≈ 0.0391 µM); MIC [26]: 0.08 µg/mL (≈ 0.209 µM)
CC1(C)S[C@@H]2[C@H](NC(=O)Cc3ccccc3)C(=O)N2[C@H]1C(=O)O [PENICILLIN G]	128 (≈ 383 µM)	64 (≈ 191 µM)	< 8	128 (≈ 383 µM)	64 (≈ 191 µM)	64 (≈ 191 µM)	< 8	8 (≈ 23.9 µM)	128 (≈ 383 µM)	128 (≈ 383 µM)	64 (≈ 191 µM)	256 (≈ 766 µM)	64 (≈ 191 µM)	4 (≈ 12 µM)	2 (≈ 5.98 µM)	256 (≈ 766 µM)	128 (≈ 383 µM)	256 (≈ 766 µM)	8 (≈ 23.9 µM)	8 (≈ 23.9 µM)	MIC [20]: 64 µg/mL (≈ 191 µM); MIC [21]: 64 µg/mL (≈ 191 µM); MIC50 [22]: 128 µg/mL (≈ 383 µM); MIC90 [22]: 128 µg/mL (≈ 383 µM); MIC [23]: 16 µg/mL (≈ 47.8 µM); MIC [24]: 128 µg/mL (≈ 383 µM); MIC [25]: 128 µg/mL (≈ 383 µM); MIC [26]: 8 µg/mL (≈ 23.9 µM)
CCN1CCN(C(=O)N[C@@H](C(=O)N[C@@H]2C(=O)N3[C@@H]2SC(C)(C)[C@@H]3C(=O)O)c2ccccc2)C(=O)C1=O [PIPERACILLIN]	128 (≈ 247 µM)	> 512	> 512	> 256	> 512	> 256	256 (≈ 495 µM)	> 256	512 (≈ 989 µM)	> 256	≥ 512	> 512	> 512	> 256	8 (≈ 15.5 µM)	> 256	> 256	128 (≈ 247 µM)	16 (≈ 30.9 µM)	512 (≈ 989 µM)	MIC [20]: > 256 µg/mL; MIC [21]: > 256 µg/mL; MIC [22]: 512 µg/mL (≈ 989 µM); MIC50 [22]: 512 µg/mL (≈ 989 µM); MIC90 [22]: 512 µg/mL (≈ 989 µM); MIC [23]: 8 µg/mL (≈ 15.5 µM); MIC [24]: > 256 µg/mL; MIC [25]: > 256 µg/mL; MIC [26]: 512 µg/mL (≈ 989 µM)
